Among the data in PMC2659690 (Molecular Pharmaceutics, 2008) are IC50, GI50 and Papp values, retold here.

The target in data set [1] is T1, PEPT1 (Homo sapiens, UniProt P46059).
T1 sequence (P46059 1-708): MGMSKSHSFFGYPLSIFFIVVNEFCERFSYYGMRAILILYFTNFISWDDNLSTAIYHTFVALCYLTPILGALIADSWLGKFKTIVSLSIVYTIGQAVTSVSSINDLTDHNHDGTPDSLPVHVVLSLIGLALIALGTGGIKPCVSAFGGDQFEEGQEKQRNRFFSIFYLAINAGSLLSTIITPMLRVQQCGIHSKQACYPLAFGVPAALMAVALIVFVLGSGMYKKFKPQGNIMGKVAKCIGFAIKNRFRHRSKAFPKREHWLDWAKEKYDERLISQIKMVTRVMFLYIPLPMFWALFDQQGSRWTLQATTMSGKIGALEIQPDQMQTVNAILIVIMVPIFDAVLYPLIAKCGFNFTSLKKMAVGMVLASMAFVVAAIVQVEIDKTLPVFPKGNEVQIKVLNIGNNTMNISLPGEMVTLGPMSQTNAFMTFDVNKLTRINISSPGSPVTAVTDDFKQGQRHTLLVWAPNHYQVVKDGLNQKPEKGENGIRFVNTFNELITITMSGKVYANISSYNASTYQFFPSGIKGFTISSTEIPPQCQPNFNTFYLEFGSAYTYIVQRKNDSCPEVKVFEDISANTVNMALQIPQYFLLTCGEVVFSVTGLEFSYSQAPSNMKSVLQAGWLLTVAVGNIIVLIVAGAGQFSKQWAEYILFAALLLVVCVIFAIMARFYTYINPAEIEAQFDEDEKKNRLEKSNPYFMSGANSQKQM
The data set can be described thus: [3H]Gly-Sar uptake inhibition in Caco-2 cells. It counts as cell-based.

For data set [2], the target named is T1, PEPT1. The data set is described as follows: [3H]Gly-Sar uptake inhibition in Capan-2 cells. It counts as cell-based.
Another data set relates to Capan-2 cells. The data set can be described thus: Cell proliferation. Type of data set: cell-based. The conditions noted are these: Homo sapiens, Capan-2, pH 6, read-out: GI50 Capan-2. Put shortly: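 Capan-2 cells (passages 50-54) in antibiotic-free RPMI-1640 plus 10% FBS were plated at 125,000 per well and allowed 24 h to attach. After a rinse with pH 6.0 uptake buffer, they received test compound in the same buffer (twofold series, 4 to 0.25 mmol/L; buffer-only wells as 100% viability) for 4 h at 37 °C. Two washes and 24 h recovery in medium followed.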

A further data set concerns AsPC-1 cells. The data set can be described thus: Cell proliferation. The settings on record: Homo sapiens, ASPC1, pH 6, read-out: GI50 AsPC-1. It counts as cell-based. Put shortly:
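AsPC-1 cells (passages 63-65) were grown antibiotic-free in RPMI-1640 with 10% FBS, seeded at 125,000 cells/well and left 24 h. They were washed with pH 6.0 uptake buffer and exposed 2 h at 37 °C to test compound (2-fold dilutions, 4 to 0.25 mmol/L, in that buffer); buffer alone served as 100% viability. Cells were washed twice and recovered 24 h in medium.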

For data set [3], the target named is T1, PEPT1. The data set is described as follows: [3H]Gly-Sar uptake inhibition in AsPC-1 cells. It counts as cell-based.
Data set [4] can be described thus: Apical-to-basolateral permeability across Caco-2 monolayers. The settings on record: human. Type of data set: in vitro ADME. On the technique in general: Caco-2 monolayers are a common model of the intestinal barrier.

As usually defined, the IC50 is the point on the concentration scale where inhibition reaches its midpoint. In general, GI50 refers to the concentration that inhibits growth by half. By Papp is commonly meant the rate of passage across a membrane or cell layer, normalised by area and donor concentration. Regarding `O=c1[nH]c(=O)n([C@H]2C[C@H](O)[C@@H](CO)O2)cc1F` [floxuridine, 5-fluoro-2′-deoxyuridine, reference compound], the results for the 50% inhibitory concentration (IC50) against PEPT1 [1], at PEPT1 [2] and on PEPT1 [3] were 8.43 ± 2.66 mM, 16.1 ± 6.71 mM and 6.63 ± 1.52 mM, respectively. The GI50 in the data set on Capan-2 cells and in the data set on AsPC-1 cells was over 4 mM throughout. In data set [4], this compound registered a Papp at 2 h, 0.1 mM of 0.69 ± 0.1 ×10⁻⁶ cm/s.
